Compound activity deposited in PubChem BioAssay by Broad Institute.
This is a sample that favours compounds with a hit; in the whole collection about 2.1% have one here.
PDI turbidity: PDI (human) enzyme inhibition | actives 0.052% (n = 350,000) | P07237 | inhibition, % at 10 µM | PDI insulin aggregation turbidity, A650, 90 min | AID 588391;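 active = mean inhibition across replicates of 30% or more, whatever share of single replicates reach that level; inconclusive = mean inhibition below 30% while every single replicate reaches 30%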
ARNT TACC3 PPI: disruptors of human ARNT/TACC3 interaction | Q9Y6A5 | AlphaScreen His-ARNT PAS-B/GST-TACC3 binding, luminescence; TACC3 fragment carries E629A point mutation | inhibition, % at 9.99 µM | actives 0.66% (n = 390,000) | AID 623870;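 active = mean inhibition of replicates at least 50% and at least half of replicates each reaching 50%; inconclusive = half or more replicates reach 50% but mean below 50%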;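 also: 0% = complete ARNT plus TACC3 wells and 100% = ARNT alone without TACC3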
ERp5 block: inhibitors of human ERp5; AID 651711; actives 0.05% (n = 350,000); Q15084; ERp5 insulin aggregation, absorbance 650 nm, 90 min; inhibition, % at 9.99 µM;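 active = mean replicate inhibition above about 25%, with every replicate also reaching it, limit read from the data, passing the limit was not always enough; inconclusive = only one of those two criteria met; inactive = neither criterion met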
Target sequence (Q15084 whole entry, looked up): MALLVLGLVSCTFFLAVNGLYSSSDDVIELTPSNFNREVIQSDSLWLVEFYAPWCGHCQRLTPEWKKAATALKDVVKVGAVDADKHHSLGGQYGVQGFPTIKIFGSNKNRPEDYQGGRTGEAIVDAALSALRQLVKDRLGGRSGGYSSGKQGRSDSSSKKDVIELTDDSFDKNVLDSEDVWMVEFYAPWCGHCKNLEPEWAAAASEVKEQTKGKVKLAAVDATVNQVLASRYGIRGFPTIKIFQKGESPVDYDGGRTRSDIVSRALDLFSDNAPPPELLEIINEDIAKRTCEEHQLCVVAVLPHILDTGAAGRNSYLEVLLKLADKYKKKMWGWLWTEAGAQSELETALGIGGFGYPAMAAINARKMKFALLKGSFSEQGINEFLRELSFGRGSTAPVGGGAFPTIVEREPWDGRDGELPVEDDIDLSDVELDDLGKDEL
FN deposition inh: fibronectin deposition inhibition; AH1F fibroblasts, Alexa488-fibronectin deposition fluorescence, overnight; inhibition, % at 12.6 µM; actives 0.086% (n = 350,000);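 active = mean inhibition across replicates of 30% or more, regardless of how many single replicates reach that level; inconclusive = mean under 30% yet at least half of replicates reach 30%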;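 also: positive control wells lacked labelled fibronectin entirely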
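Assay system: AH1F fibroblasts assembling fluorescent fibronectin matrix; Amount: 10000 AH1F cells per well; Buffer or medium: DMEM, 2% serum; Probe or stimulus: Alexa488-fibronectin, 24 nM final in well; Doses: single compound dose, delivered by pin transfer; Incubation: 1 h adhesion, overnight exposure; Measured by: fluorescence 485/525 nm; Read-out: fibronectin deposition inhibition.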
AF4-AF9 inh: blocks AF4 peptide binding to human AF9 | AlphaScreen, biotin-AF4 peptide binding to FLAG-AF9 | inhibition, % at 10 µM | actives 0.47% (n = 350,000);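 active = every replicate reaching a set inhibition limit, whatever the replicate mean, cut at about 25% in these data; inconclusive = mean inhibition reaches that limit but some replicates miss it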;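 also: 0% = plate neutral control median and 100% = total signal loss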
FGF22 binding: shifts melting point of recombinant human FGF22; recombinant FGF22 thermal shift, SYPRO orange fluorescence; percent of sucrose octasulfate shift, DMSO zero; activity (Tm shift, normalised), % at 9.99 µM; actives 1.5% (n = 340,000); AID 651658;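 active = mean Tm shift, scaled 0 neutral to 100 positive control, at about 1.3% or above, every replicate too, limit read from the data; inconclusive = no clear call, values can overlap the other calls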
Target sequence (Q9HCT0 whole entry, looked up): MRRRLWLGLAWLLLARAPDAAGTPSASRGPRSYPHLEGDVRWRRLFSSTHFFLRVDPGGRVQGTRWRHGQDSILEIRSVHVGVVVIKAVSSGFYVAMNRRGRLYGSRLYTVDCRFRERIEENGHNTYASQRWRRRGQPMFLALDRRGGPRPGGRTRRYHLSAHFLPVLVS
* = called active by the depositor; ? = inconclusive; nt = no result shown; + = active, no number.

SMILES	PDI turbidity	ARNT TACC3 PPI	ERp5 block	FN deposition inh	AF4-AF9 inh	FGF22 binding
O=C(NCc1cccnc1)Nc1ccc2c(c1)OCO2	2.3	-5.7	7.7	14.5	0.9	43.2*
COc1ccc(S(=O)(=O)N(C)C[C@H]2Oc3ccc(NC(=O)Nc4ccc5c(c4)OCO5)cc3C(=O)N([C@@H](C)CO)C[C@H]2C)cc1	nt	8.1	14.5	-0.5	1.6	-0.3
O=C(O)CCN1C(=O)/C(=C/c2ccc(-c3nc4ccccc4s3)o2)SC1=S	3.0	63.5*	nt	nt	nt	nt
COc1ccccc1-c1cnc2c(c1)C(=O)N([C@@H](C)CO)C[C@H](C)[C@H](CN(C)C(C)=O)O2	nt	-3.2	-1.5	nt	-4.1	0.0
CCOC(=O)N(C)C[C@@H]1OCc2ccccc2-c2c(n(C)c3ccccc23)C(=O)N([C@H](C)CO)C[C@@H]1C	nt	5.0	-3.0	0.0	?	0.0
O=C(NCCn1cc(CN2C(=O)COC[C@H]2c2ccccc2)nn1)Nc1ccccc1	nt	nt	-6.2	nt	-3.8	-0.1
Cc1ccc(CNC(=O)COC(=O)c2c(C)noc2C)cc1	13.7	-3.4	nt	0.7	nt	nt
C/C=C/c1cnc2c(c1)C(=O)N([C@H](C)CO)C[C@H](C)[C@H](CN(C)C(=O)C1CCOCC1)O2	nt	-2.8	1.4	nt	-2.1	-0.3
CCC(=O)N1[C@@H]2c3ccc(C4=CCCC4)c(=O)n3C[C@@H]2[C@@H](CO)[C@@H]1C(=O)NCc1ccc(F)cc1	nt	10.4	0.0	nt	1.9	0.0
Cn1cc(CN2CCC(C(=O)NC(c3ccc(-c4ccccc4)cc3)c3cnccn3)CC2)c2ccccc21 (centres undefined)	7.9	nt	-1.6	5.9	26.4*	0.1
O=C(c1ccccc1)N1CC2(C1)[C@@H](c1ccccc1)[C@@H](CO)N2Cc1cc(F)ccc1F	nt	nt	-4.4	nt	-0.4	-0.5
CCOC(=O)[C@]12CCC=C1N(Cc1ccccc1)C(=O)[C@H](CC(=O)NCc1cccs1)C2	nt	nt	-5.6	13.1	1.7	-0.1
O=C1Nc2ccccc2C(=O)N2C[C@@H](O)C[C@H]12	0.9	-10.4	6.3	-7.6	49.0*	-0.2
C[C@H](CO)N1C[C@H](C)[C@H](CN(C)S(=O)(=O)c2ccc(F)cc2)Oc2ncc(C#CC(C)(C)O)cc2C1=O	nt	-11.6	5.2	-3.9	-1.1	0.7
CCOC(=O)c1ccccc1-n1c(C)cc(C2N=C(N)Nc3nc4ccccc4n32)c1C (centres undefined)	-8.0	20.5	4.6	nt	25.5*	0.0
O=C(N/N=C/c1ccccn1)C(=O)N1CCCCCC1	-6.7	53.2*	-0.6	-4.3	0.9	0.1
C[C@H]1CN([C@@H](C)CO)C(=O)Cc2cc(N(C)C)ccc2O[C@@H]1CN(C)Cc1ccccc1	nt	0.3	1.0	nt	1.0	-0.4
C(=C\c1ccccc1)/C=N/N1CCN(Cc2ccccc2)CC1	-0.5	35.1	-6.3	-3.4	44.0*	0.6
Cc1ccc(-c2nc(C#N)c(N3CCCCC3)o2)cc1	15.8	1.2	5.8	1.0	2.7	-0.7
O=C1CN(S(=O)(=O)Cc2ccccc2)C[C@H]2[C@@H](c3ccc(C#Cc4ccccc4)cc3)[C@@H](CO)N12	nt	nt	4.9	11.0	-4.4	nt
CCOC(=O)c1cnc(-n2[nH]c(C)c(Cc3ccccc3)c2=O)[nH]c1=O	6.6	74.9*	4.2	2.2	-2.0	0.1
CC(C)c1ccc(NC(=O)c2snc3ccc(Cl)cc23)cc1	2.7	4.9	-5.5	-2.1	11.3	44.3*
CCOC(=O)[C@@H]1[C@H]2COc3ccccc3[C@@H]2N2C(=O)N(c3ccc(F)cc3)C(=O)[C@@]12C	-7.6	-0.3	-1.9	1.8	0.7	44.9*
Cc1ccc(S(=O)(=O)NC(C)(C)CN2CCC(Cc3ccccc3)CC2)cc1	0.2	-8.1	4.1	-6.1	6.1	43.7*
CC(=O)N1CCc2cc(S(=O)(=O)N3CCCCCC3)ccc21	3.3	1.8	-1.8	-4.1	-4.3	-0.2
SMILES	PDI turbidity	ARNT TACC3 PPI	ERp5 block	FN deposition inh	AF4-AF9 inh	FGF22 binding
CC(=O)NCCC(=O)N1CCCC(CNC(=O)c2ccc(-c3ccccc3)cc2)C1 (centres undefined)	-3.6	nt	-1.0	-0.6	-3.9	43.3*
CCOC(=O)C1CCCN(Cc2nc(N)nc(Nc3ccc(OC)cc3)n2)C1 (centres undefined)	-3.7	31.2*	nt	nt	nt	nt
CN(C)CCCn1c(SCC(=O)Nc2nc(-c3cccc(Br)c3)cs2)nc2ccccc2c1=O	-1.5	-2.3	8.6	-7.8	35.2*	-0.2
COc1cc(Cl)c(CNC[C@H]2O[C@@H](n3cnc(C(N)=O)n3)[C@H](O)[C@@H]2O)c(Cl)c1O	4.7	-6.3	-0.3	5.1	-3.0	43.0*
Oc1c(Br)cc(Br)cc1C=NCc1ccccc1	-0.5	1.6	2.2	nt	2.9	0.7
C[C@@H]1CN([C@H](C)CO)C(=O)c2cc(NC(=O)CCCN(C)C)ccc2O[C@@H](C)CCCCO[C@H]1CN(C)S(=O)(=O)c1cccs1	nt	nt	-2.1	nt	1.1	-0.1
COc1ccc(-c2nc(N)ncc2-c2csc(C)n2)c(O)c1OC	-16.9	nt	1.0	-12.0	-2.0	43.9*
CCCCn1c(NCc2ccncc2)nc2ccccc21	-2.4	-0.5	1.6	nt	-4.1	0.0
CCOC(=O)C1=C(C)Nc2ccccc2N=C1NC(=O)Cc1ccc(OC)cc1	13.3	0.1	nt	nt	nt	nt
N#CC1=C(c2ccccc2)/C(=C/c2ccccc2)OC1=O	-6.1	-5.0	nt	nt	nt	nt
CN1CCN(CCCNCc2cn(CCC#N)c3ccccc23)CC1	0.0	1.8	2.2	-9.6	25.0*	-0.3
CO[C@@H]1CN(C)C(=O)c2ccc(NC(=O)CC(F)(F)F)cc2OC[C@@H](C)N(C(C)=O)C[C@@H]1C	nt	nt	-3.5	3.8	-3.5	-0.1
C[C@@H]1CCCCO[C@H](CN(C)S(=O)(=O)c2cccs2)[C@@H](C)CN([C@@H](C)CO)C(=O)c2cc(NS(C)(=O)=O)ccc2O1	nt	+	-16.3	nt	-5.2	0.9
Cc1nc(-c2ccccc2)sc1C(=O)O	1.2	-6.9	1.1	-5.1	-3.1	0.2
COc1ccc(CCNC(=O)CCCn2c(=S)[nH]c3ccsc3c2=O)cc1OC	-2.2	nt	2.2	-0.4	-2.8	43.1*
C[C@@H]1CCCCO[C@@H](CN(C)S(=O)(=O)c2cccs2)[C@H](C)CN([C@H](C)CO)C(=O)c2cc(NC(=O)c3ccccc3)ccc2O1	nt	-3.5	nt	nt	nt	-0.4
